The series is described as follows: Toxicity liver stage against HepG2, at 10uM. Also on record: test concentration 10 uM, cell line HepG2-A16-CD81EGFP. Type of series: cell-based. Particulars: human, HepG2-A16-CD81EGFP cells; read-out: INHIBITION
In a few lines: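 Uninfected HepG2-A16-CD81EGFP cells, 3 × 10^3 per well, 1536-well, plated on prespotted compound at 10 μM final, parasite-free screening media added to match infected plates; puromycin 10 μM positive, DMSO 0.5% negative; run in parallel with 48 h PbLuc assay at 37 °C, 5% CO2; viability by CellTiter-Glo luminescence, normalized to controls.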
With `Cc1c(C(=O)O)sc2nc(C(F)(F)F)ccc12`, the cytotoxicity at 10 µM turned out to be 1.5%.
With `CN1CCOC[C@H]1c1nc(-c2ccc(F)cc2F)c[nH]1` the figure was -5.66%; with `COCCNC(=O)c1cccnc1Oc1ccc(Cl)cc1`, 6.99%; with `Cc1nc(C(=O)Nc2cccnc2)c(C(C)C)s1`, -2.36%.
Regarding `CC(C)CNC(=O)C1CC(=O)N(c2n[nH]c3ccccc23)C1` (stereo unspecified), the cytotoxicity at 10 µM is -11.6%.
With `O=C(c1ccno1)N1CC2(CCC(C(=O)N3CCCC3)O2)C1` (stereo unspecified) the figure was -157%.
For `Cc1ccc(CN2CC[C@H]3C(=O)N(c4cccnc4)CCO[C@H]3C2)o1`, the cytotoxicity at 10 µM was 7.8%.
`COCC1c2nnn(CC3CC3)c2CCN1C(=O)c1cc(C)[nH]c1C` (stereo unspecified): the cytotoxicity at 10 µM is -140%.
With `Cc1noc(C)c1CN1CC2(CCN(C(=O)c3cc[nH]n3)C2)CC1=O` (stereo unspecified) the figure was 12.2%; with `Cc1nc(CN2CCO[C@H]3CN(C(=O)c4ccncc4)C[C@H]32)cs1`, -146%.
With `O=C(O)C1CCN(C(=O)CCn2ccc3cc(Br)ccc32)CC1` the figure was 15.5%.
With `Cc1cccc(-c2cc(C(=O)O)sn2)c1`, the cytotoxicity at 10 µM is -0.475%.
With `CS(=O)(=O)N1CCC(Oc2cnccn2)CC1` the figure was 0.097%.
For the compound `Cn1cc(C2CC(=O)NC23CCN(c2ncc(F)cn2)CC3)cn1` (stereo unspecified), the cytotoxicity at 10 µM was -5.39%.
With `CCn1nc(C)c(NC(=O)c2cc(NC(=O)C(C)C)n(C)n2)c1C` the figure was 0.568%; with `Cc1nc(C(Cc2ccsc2)NC(=O)CCN2CCOCC2)sc1C` (stereo unspecified), 7.04%; with `O=C(Cc1ccccc1)N1CCC(c2nnc(-c3ccccn3)o2)CC1`, 2.83%.
With `C[C@]1(O)CCN(Cc2ncccc2F)C[C@@H]1Oc1ccccc1` the figure was -21.4%; with `Cc1cc2c(=O)n3c(nc2s1)CCN(C(=O)c1cnn(C)c1)CC3`, -1.94%; with `Cc1cccc(C(=O)NCCS(=O)(=O)Cc2ccccc2)c1`, -7.43%.
With `CN1CCOC(CNCc2cnc(C(C)(C)C)s2)C1` (stereo unspecified) the figure was -2.87%.
Take `Cc1nc(C)c(C(=O)N2CCc3ccc(F)cc3C2C)o1` (stereo unspecified): the cytotoxicity at 10 µM was -1.65%.
With `Cc1nc(C)n(CC2CCCN2c2ncnc3sc(C)c(C)c23)n1` (stereo unspecified) the figure was 21.4%; with `Cn1cc(N2CCN(c3ccc(C#N)c(Cl)c3)CC2=O)cn1`, -3.81%.
For the compound `N#Cc1ccc(CN2CCC(CN3CCOCC3)C2)cc1` (stereo unspecified), the cytotoxicity at 10 µM is -7.01%.
With `N#CC1(NC(=O)c2c(F)ccc(OC(F)F)c2F)CCOCC1` the figure was -8.29%.
With `O=C(NCCCN1CCOCC1)C(OC1CCCC1)c1ccccc1` (stereo unspecified) the figure was -5.95%.
With `CC(C)(C)[S+]([O-])CCNC(=O)c1csc(NC2CC2)n1` (stereo unspecified) the figure was 13.4%; with `O=C(NCCNC(=O)c1ccc(Cl)cc1)NCCn1cccc1`, 5.95%.
For `CC(=O)c1c(F)cccc1NC1CCN(S(=O)(=O)C2CC2)CC1`, the cytotoxicity at 10 µM was 12.5%.
With `CN1CCN(C(=O)NCCNc2ncccn2)Cc2ccccc21` the figure was -4.47%; with `CC(NC(=O)NCCCn1cccn1)c1ccccn1` (stereo unspecified), -11.5%.
Turning to `O=C(CCNS(=O)(=O)c1ccc(Cl)cc1)NCc1ccoc1`, the cytotoxicity at 10 µM is -11.8%.
With `CCN(Cc1nc2c(cnn2C)c(=O)[nH]1)c1ccccc1C` the figure was 2.78%; with `CN(Cc1ccncc1)C(=O)c1ccc(F)c(NS(C)(=O)=O)c1`, -0.453%.
With `CN(C(=O)CNC(=O)CC(C)(C)C)C1CCN(c2ccccn2)CC1` the figure was 13.9%.
Consider `O=C(CNc1cc2c(cc1Br)OCCO2)NC1CCS(=O)(=O)C1` (stereo unspecified), for which the cytotoxicity at 10 µM turned out to be 6.43%.
With `N#Cc1cc(N2CCC(CS(N)(=O)=O)CC2)nc2ccccc12` the figure was -6.03%; with `COCCN(Cc1ccco1)Cc1nc(-c2ccccc2C)no1`, 6.72%.
Consider `COCCN(c1ccncc1)S(=O)(=O)c1cc(C)c(F)cc1F`, for which the cytotoxicity at 10 µM was -6.54%.
With `CCS(=O)(=O)CC(=O)Nc1cccc2c1CN(CC(C)C)C2` the figure was 2.25%; with `CS(=O)(=O)N(Cc1ccon1)c1cccc(Br)c1`, 7.57%.
As to `Cc1oc(-c2cccs2)nc1C(=O)N(C)C1(C#N)CCC1`, the cytotoxicity at 10 µM was 5.09%.
With `CC(O)CN1CCC(CN(C)Cc2ccc(C#N)cc2F)CC1` (stereo unspecified) the figure was -1.87%; with `COc1ccccc1NC(=O)NCCCC(=O)Nc1cn[nH]c1`, -9.55%; with `Cc1[nH]ncc1C(=O)N(CC(C)C)CC(O)c1ccc(F)cc1` (stereo unspecified), -1.61%.
With `Cc1nc(S(=O)(=O)N2CCSC3(CCCCC3)C2)cn1C` the figure was -9.2%.
With `COC(C)(C)c1noc(C2(C#N)CCCC2)n1` the figure was -5.11%; with `CCCNC(=O)NC(=O)CNc1c(F)cccc1N1CCCC1`, 0.266%; with `COc1ccccc1N(C)Cc1nc2c(cnn2C)c(=O)[nH]1`, -8.48%.
`O=C(Nc1ccc(N2CCCC2)nc1)N1CCc2sccc2C1`: the cytotoxicity at 10 µM was -16.6%.
With `Cc1c(CC(=O)N2CCN(CC(F)(F)F)CC2)nnn1-c1ccccc1` the figure was -14.8%.
With `CC1CCN(CCNC(=O)c2ccccc2N2CCOCC2)CC1` the figure was -6.05%; with `COc1ncccc1C(=O)N1CCn2c(COCC3CC3)cnc2C1C` (stereo unspecified), -1.03%.
As to `CN1CCN(C(=O)N2CC[C@@](O)(c3ccccc3)[C@H]3CCCC[C@@H]32)CC1`, the cytotoxicity at 10 µM was -9.67%.
With `CC(C)N(CCO)C(=O)C1CCC(=O)N(Cc2ccc(Cl)cc2)C1` (stereo unspecified) the figure was -4.9%; with `NCCO[C@H]1C[C@@H](O)C12CCN(C(=O)COc1cccc(Cl)c1)CC2`, -4.32%; with `CCN1CCC(c2nnc(CN3CCCC3)n2C2CC2)CC1`, -7.3%.
With `CCC(=O)N1CCc2[nH]cnc2C12CCN(CC1CCOC1)CC2` (stereo unspecified) the figure was -0.264%; with `Cc1nn(C)c2nc(N3CCCCC3c3ccc(F)cc3)sc12` (stereo unspecified), -7.88%; with `CN(Cc1cc(C(C)(C)C)n[nH]1)C(=O)c1cn2ccsc2n1`, -12.6%.
With `Cc1nc(N(C)C)nc(N2CCC3(CC2)CNC(=O)O3)c1C` the figure was 14.9%.
For the compound `CN(C)Cc1nnc(C2CCN(c3ncccn3)CC2)n1C1CC1`, the cytotoxicity at 10 µM is -1.26%.
Take `CCn1c(N)nc2cc(C(=O)NCCc3nnc(C)s3)cnc21`: the cytotoxicity at 10 µM is -2.46%.
On to `Cc1ccc2cc(C3(O)CCN(C)CC3)ccc2n1`, for which the cytotoxicity at 10 µM was -0.432%.
With `COc1nc2c(cc1C(=O)N(C)Cc1noc3c1CCCC3)CCC2` the figure was 0.224%; with `O=C(c1ncccc1O)N1CCc2c(nc(-c3ccncc3)[nH]c2=O)C1`, -0.918%.
With `CN(CC(=O)N1CCOCC(CO)C1)Cc1ccc(F)cc1` (stereo unspecified) the figure was -2.82%; with `COc1ccc2c(C)c(C(=O)N3CCC(NC(C)=O)C3)oc2c1` (stereo unspecified), 7.72%; with `CC(C)N(C)S(=O)(=O)c1ccc2c(c1)CCN(C(=O)c1ccccn1)C2`, 10.3%.
For the compound `COc1ccc(C(=O)N2CCC(C3CCN(c4ncccn4)CC3)C2)o1` (stereo unspecified), the cytotoxicity at 10 µM is -12.5%.
`CN(Cc1ccc2nsnc2c1)C(=O)CCc1cc2n(n1)CCCNC2`: the cytotoxicity at 10 µM was -4.62%.
Take `O=C(O)C1(O)CCN(c2ccc3cccc(Cl)c3n2)CC1`: the cytotoxicity at 10 µM is 4.57%.
With `O=C(c1cccnc1N1CCCCC1)N1CCCC(n2cccn2)C1` (stereo unspecified) the figure was -0.438%; with `COc1ncccc1CNC(=O)c1cnccn1`, -8.77%.
With `CC(C)(C)NC(=O)CCOc1cccc(F)c1` the figure was -4.95%; with `CSC(C)C(=O)NCc1ccnc(N2CCN(C)CC2)c1` (stereo unspecified), -15.3%.
With `CN(C)c1ccc(CNC(=O)NCCc2cccs2)cn1`, the cytotoxicity at 10 µM was -2.8%.
With `Cc1cn2nc(N3CCCC3Cn3cccn3)sc2n1` (stereo unspecified) the figure was -18.1%; with `Cc1ccc(N2CCCC(NCc3ccc(Cl)o3)C2)nn1` (stereo unspecified), -6.83%; with `CN(Cc1ccc(-n2ccnc2)cc1)CC1CCCN1c1cccnn1` (stereo unspecified), -6.21%.
As to `Cc1nc2c(c(C)c1CC(=O)NCc1ccc(F)cc1)c(=O)[nH]n2C`, the cytotoxicity at 10 µM was -15.9%.
As for `CC(=O)N(Cc1ncc(C)o1)C1CCN(Cc2csc(C)n2)C1` (stereo unspecified), the cytotoxicity at 10 µM is -15.8%.
With `CC(C)c1nccn1C1CCCN(C(=O)c2ccsc2)C1` (stereo unspecified) the figure was -5.2%.
With `CC(C)c1nnc2n1CCN(C(=O)c1ccc(Cn3cccc3)cc1)C2` the figure was -4.28%.
With `Cc1cc(C)n(C2CCCN(C(=O)c3ccn(C)c(=O)c3)C2)n1` (stereo unspecified) the figure was -5.72%.
Consider `O=C(Cc1ccc2c(c1)OCO2)N1CCN(c2cnccn2)CC1`, for which the cytotoxicity at 10 µM was -5.51%.
With `CS(=O)(=O)N1CCC2(CCCN(Cc3ccccn3)C2)C1` (stereo unspecified) the figure was -148%; with `O=C(C[C@@H]1COC[C@H]2CN(Cc3cccnc3)C[C@@H]12)N1CCCC1`, -128%; with `Cc1cccc(N2CCc3ncnc(C4CC4)c3CC2)n1`, -148%.
With `CCn1ncc2c1CN(C(=O)c1cc(C)oc1C)CC2COC` (stereo unspecified) the figure was 13%; with `Cc1nc(CN2CCOCC3(CCN(c4cnccn4)CC3)C2)cs1`, 7.37%; with `Cc1ccc(CN2C[C@H](C(=O)N3CCCCO3)[C@@H]3CCO[C@@H]3C2)o1`, 9.46%.
As for `Cc1nc(CN2C[C@@H]3CN(c4ncccn4)C[C@@H]3C2=O)cs1`, the cytotoxicity at 10 µM amounted to 5.16%.
With `COCc1nn(C(C)C)c2c1CCN(Cc1nccs1)C2` the figure was 8.42%; with `O=C([C@@H]1COC[C@H]2CN(c3ccncn3)C[C@H]21)N1CCCCO1`, -132%.

Values taken from ChEMBL document CHEMBL4513216, “Probing the Open Global Health Chemical Diversity Library for Multistage-Active Starting Points for Next-Generation Antimalarials” (ACS Infect Dis, 2020).
